Source: PubChem
HIV Rev-RRE inh: HIV-1 Rev-RRE binding inhibitors, primary screen, biochemical, FRET, protein-RNA interaction; P05866; inhibition, % at 8 µM; hit rate 0.79% among 97,000; Rev peptide-RRE RNA binding;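 active = inhibition above the screen-wide mean plus 3 SD, cut at about 35% in these data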
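assay system = Cy5-tagged RRE RNA duplex with fluorescein-tagged Rev peptide | incubation = 5 + 15 min at 25 °C | also added = labelled Rev peptide | measure = % inhibition of FRET ratio versus controls | benchmarks = DMSO wells as 0% and neomycin B wells as 100% inhibition | measured by = FRET fluorescence readout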
LYP act: LYP phosphatase activators, primary screen, biochemical, DiFMUP fluorescence, 2 µM; hit rate 0.11% among 96,000; activation, % at 2 µM; Tyrosine-protein phosphatase non-receptor type 22 (Homo sapiens), Q9Y2R2; recombinant LYP; 0 = plate median, 100 = signal doubled;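 active = activation at 2 µM above a set limit, the mean plus 5 SD, cut at about 37% in these data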
Target sequence (Q9Y2R2 whole entry, looked up): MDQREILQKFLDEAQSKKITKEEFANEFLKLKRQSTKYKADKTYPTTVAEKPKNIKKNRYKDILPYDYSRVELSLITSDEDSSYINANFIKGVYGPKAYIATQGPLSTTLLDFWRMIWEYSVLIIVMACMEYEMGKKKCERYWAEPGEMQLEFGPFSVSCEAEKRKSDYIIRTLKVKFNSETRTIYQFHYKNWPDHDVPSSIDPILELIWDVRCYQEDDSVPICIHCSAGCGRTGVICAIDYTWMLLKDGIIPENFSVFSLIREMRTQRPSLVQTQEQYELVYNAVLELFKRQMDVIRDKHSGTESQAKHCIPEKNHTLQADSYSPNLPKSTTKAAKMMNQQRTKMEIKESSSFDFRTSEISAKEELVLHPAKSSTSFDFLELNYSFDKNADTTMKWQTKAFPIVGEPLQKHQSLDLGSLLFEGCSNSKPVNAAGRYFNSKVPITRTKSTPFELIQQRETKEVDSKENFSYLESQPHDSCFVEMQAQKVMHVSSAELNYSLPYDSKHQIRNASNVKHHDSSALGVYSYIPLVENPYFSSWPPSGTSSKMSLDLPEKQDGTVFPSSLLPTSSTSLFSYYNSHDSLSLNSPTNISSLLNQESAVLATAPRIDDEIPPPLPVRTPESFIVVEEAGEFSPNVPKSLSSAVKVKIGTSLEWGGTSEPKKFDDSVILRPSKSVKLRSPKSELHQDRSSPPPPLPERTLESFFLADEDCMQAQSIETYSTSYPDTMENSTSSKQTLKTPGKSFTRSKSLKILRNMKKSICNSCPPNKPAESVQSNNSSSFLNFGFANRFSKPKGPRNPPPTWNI
FAK blocker: FAK kinase inhibitors, primary screen, biochemical; biochemical FAK kinase activity assay; inhibition, %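 (tested at 7 µM)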; Focal adhesion kinase 1 (Homo sapiens), Q05397; hit rate 0.84% among 97,000
PTPN22 inh 2: PTPN22 phosphatase inhibitors, primary screen, biochemical, DiFMUP fluorescence, 2 µM; inhibition, % at 2 µM; hit rate 0.21% among 96,000; Tyrosine-protein phosphatase non-receptor type 22 (Homo sapiens), Q9Y2R2; recombinant LYP catalytic domain;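 active = inhibition at 2 µM at or above a set limit, the screen mean plus 3 SD, cut at about 24% in these data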
FAK inh conf: FAK kinase inhibitors, retest, confirmation, biochemical | shares compounds with FAK blocker | FAK kinase biochemical inhibition assay | inhibition, % at 7 µM | hit rate 28% among 750
A number is an active result; . = inactive; / = no result given; [ ] = another dose, or the depositor's remark. Compounds with a hit are over-represented: about 1.8% of the library has one in this group of screens. Rule as the data show it, unless noted: active = inhibition above about 19%; inactive = the rest.

SMILES	HIV Rev-RRE inh	LYP act	FAK blocker	PTPN22 inh 2	FAK inh conf
CCOC(=O)c1ccc(NC(=O)CSc2nc(C)cc(=O)[nH]2)cc1	.	.	20	.	.
Clc1ccc2[nH]cc(-c3nnnn3-c3ccccc3)c2c1	.	.	33	.	20
O=C1Nc2ccccc2S/C1=C/Nc1cccc(Cl)c1	.	.	26	.	.
Cc1cc(C)c2c(-n3cccc3)c(C(=O)NNS(=O)(=O)c3ccc(Cl)cc3)sc2n1	.	.	.	.	/
COCCn1c(N)c(C#N)c2nc3ccccc3nc21	.	.	.	.	/
CCOc1cc(CNc2ccc(O)cc2)cc(Br)c1OCc1ccccc1F	.	.	22	.	.
O=c1c(C=Nc2ccc(Cl)cc2)c[nH]n1-c1cccc(Cl)n1	.	.	.	.	/
CNS(=O)(=O)c1cccc(C(=O)OCC(=O)C23CC4CC(CC(C4)C2)C3)c1	.	.	.	.	/
O=C1CC(c2ccco2)CC2=C1C=Nc1ccccc1N2 (centres undefined)	.	.	22	.	.
Cc1ccc(-c2onc3ccc(C=O)cc23)cc1	.	.	22	.	30
CC(C)(C)c1nc(SCC(=O)Nc2ccc(N3CCOCC3)cc2)c2ccccc2n1	.	.	32	.	.
CCN1C(=O)/C(=C/N2CCc3ccccc32)SC1=S	.	.	.	.	/
Cc1cccc(NC(=S)NC(=O)/C=C/c2ccco2)n1	.	.	.	.	/
COC(=O)/C(C#N)=C1/SC=C(C)N1c1ccccc1	.	.	.	.	/
CCN(CC)C(=O)CSc1nc2c(sc(=S)n2Cc2ccco2)c(=O)n1-c1ccccc1	.	.	20	.	.
O=[N+]([O-])c1ccc(-c2nc(-c3cccs3)c(-c3cccs3)[nH]2)cc1	.	.	.	.	/
O=C1c2ccccc2-c2onc3ccc(NCCCn4ccnc4)c1c23	137[fluorescence artefact?]	.	36	.	27
CCOC(=O)CSc1nc2c(sc(=S)n2Cc2ccco2)c(=O)n1-c1ccccc1	.	.	.	.	/
CCCc1cc(C(=O)NNC(=S)NC(C)c2ccccc2)cs1 (centres undefined)	.	.	.	.	/
O=C(CSc1nnnn1-c1ccc2c(c1)OCCO2)Nc1nc2c(s1)CCCC2	.	.	29	.	.
CCn1c2ccc(Cl)cc2c2nc3ccccc3nc21	.	.	.	.	/
Cc1cc(C)n(-c2nc(Nc3ccccc3)nc(-n3nc(C)cc3C)n2)n1	.	.	26	.	.
C=CCNC(=S)NNC(=O)c1cccc2ccccc12	.	.	.	.	/
Cc1ccc(S(=O)(=O)c2c(N)n(NC(=O)c3ccco3)c3nc4ccccc4nc23)cc1	.	.	.	.	/
CCN(CC)C(=O)CSc1nc(N)c2c3c(sc2n1)CC(C)CC3 (centres undefined)	.	.	28	.	32
SMILES	HIV Rev-RRE inh	LYP act	FAK blocker	PTPN22 inh 2	FAK inh conf
Cc1cccc(C)c1NC(=O)c1cc2c(=O)c3ccccc3oc2nc1C(F)(F)F	.	.	.	.	/
Cc1nn2c(c1-c1ccccc1)NC1=C(C(=O)CCC1)C2c1ccccc1 (centres undefined)	.	.	25	.	22
Cc1ccc(-n2c(CSc3nc(C)cc(C)n3)nnc2SCC(=O)NCc2ccco2)cc1	.	.	.	.	/
COc1ccc(-c2nc(-c3ccccc3)c(-c3cccs3)[nH]2)cc1OC	.	.	24	.	.
O=C(Nc1cccc(Cl)c1)Nc1cccc(Cl)c1	.	.	.	.	/
COc1ccc(C2c3cc(OC)c(OC)cc3CCN2C2CC(=O)N(c3ccccc3)C2=O)cc1OC (centres undefined)	.	.	.	.	/
Cc1c(N2C(=O)c3ccc4c5c(ccc(c35)C2=O)CC4)c(=O)n(-c2ccccc2)n1C	.	.	70	.	41
CC1=CC2=NC(=O)CC(C)(C(=O)N(CC(=O)NC(C)(C)C)Cc3cccs3)N2C=C1 (centres undefined)	.	.	.	.	/
N#C/C(=N\Nc1c(Cl)cccc1Cl)C(=O)NN	.	.	45	.	33
c1coc(-c2nc3c4c5c(sc4ncn3n2)CCCC5)c1	.	.	.	.	/
CC(Sc1nc(NCc2ccccc2)nc(N(C)C)n1)C(=O)Nc1ccccc1 (centres undefined)	.	.	22	.	.
Brc1ccc(/C=C/C=N/Nc2nc3ccccc3s2)cc1	.	.	.	.	/
CCOC(=O)Cc1csc2nc3sc(C)c(C)c3c(=O)n12	.	.	.	.	/
CNC(=O)Cn1nc(C)c2ccccc2c1=O	.	.	.	.	/
COc1ccc(C(=O)COC(=O)[C@H](C)Nc2ccc(C(F)(F)F)cc2[N+](=O)[O-])c(OC)c1	.	.	.	.	/
Cc1nn(CC(=O)Nc2ccc3c(c2)oc2ccccc23)c(=O)c2ccccc12	.	.	29	.	.
CCc1nc(SCC(=O)c2ccc3c(c2)OCCO3)c2ccccc2n1	.	.	22	.	.
O=C(COc1ccccc1Cl)N1CCN(c2ccc([N+](=O)[O-])c(N3CCOCC3)c2)CC1	.	.	.	.	/
O=C1Nc2ccccc2C12OCC(COc1ccc(Cl)cc1)O2 (centres undefined)	.	.	20	.	.
Cc1nc2c(ccc3nc(NC(=O)c4ccc5c(c4)OCCO5)sc32)s1	.	.	24	.	.
COC(=O)c1sccc1-n1cccc1C(=O)NCc1ccccc1	.	.	.	.	/
Nc1[nH]nc2nc(N3CCOCC3)nc(-c3ccccc3)c12	.	.	24	.	.
CCN1C=C(Cc2cccs2)C2=C(C1)C(c1cccs1)C(C#N)=C(N)O2 (centres undefined)	.	.	.	.	/
CC(=O)NCCn1c(SCc2ccc(C)cc2C)nc2ccccc2c1=O	.	.	.	.	/
O=C(NCc1ccco1)c1cccn2c(=O)c3cc4ccccc4cc3nc12	57	.	37	.	.
SMILES	HIV Rev-RRE inh	LYP act	FAK blocker	PTPN22 inh 2	FAK inh conf
Cc1cc(C)nc(NS(=O)(=O)c2ccc(NC(=S)NC(=O)C(C)C)cc2)n1	.	.	.	.	/
CCN1CC2=C(OC(N)=C(C#N)C2c2ccccc2)/C(=C\c2ccccc2)C1 (centres undefined)	.	.	.	.	/
CN1C(=O)C2(OCC(COc3ccc(Cl)cc3)O2)c2ccccc21 (centres undefined)	.	.	.	.	/
O=C(CN1C(=O)C2C3C=CC(C3)C2C1=O)NCc1ccco1 (centres undefined)	.	.	.	.	/
CC1(C)Cc2c(C#N)c(N3CCN(C(=O)c4ccccc4Cl)CC3)nc(-c3ccco3)c2CS1	51	.	25	.	.
Cc1ccc(C(=O)O/N=C\c2ccc(N3CCCCC3)c([N+](=O)[O-])c2)cc1	.	.	.	.	/
COc1ccc(-c2nc(-c3cccs3)c(-c3cccs3)[nH]2)cc1OC	.	.	22	.	23
CC(C)(C)c1nc(SCC(=O)Nc2ccc3c(c2)OCCO3)c2ccccc2n1	.	.	19	.	.
C=C(C)Cn1c(SCCN2CCOCC2)nc2c1c(=O)[nH]c(=O)n2C	.	.	.	.	/
COc1ccc(N/N=C(/Oc2ccc([N+](=O)[O-])cc2)C(C)=O)cc1	.	.	.	.	/
COc1ccccc1NC(=O)c1nn(-c2ccc(Cl)cc2)ccc1=O	.	.	25	.	.
